Test results taken from ChEMBL document CHEMBL2380249, “Synthesis and evaluation of Janus type nucleosides as potential HCV NS5B polymerase inhibitors” (Bioorg Med Chem Lett, 2013).
pEC50: −log10 of the molar value.

Legend:
[1] = Cytotoxicity against African green monkey Vero cells; format: cell-based; details: chlorocebus sabaeus
[2] = Cytotoxicity against human CEM cells; format: cell-based; details: CEM (CCRF-CEM) cells
[3] = Cytotoxicity against human PBMC; format: cell-based
[4] = system: Human immunodeficiency virus 1; assay: Antiviral activity against Human immunodeficiency virus 1 LAI infected in human PBMC; format: functional, organism-based; details: Human immunodeficiency virus 1, M:B_Lai
Outline: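 HIV-1 LAI replication in primary human peripheral blood mononuclear cells, with AZT as positive control.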

[5] = Cytotoxicity against human HuH7 cells assessed as reduction in rRNA levels at 120 hrs by RT-PCR analysis; format: cell-based, Huh-7
Hepatitis C virus = assay: Antiviral activity against Hepatitis C virus infected in human HuH7 cells; format: functional, organism-based, Hepacivirus hominis; details: Huh-7
Outline: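 Subgenomic HCV replicon in Huh7 cells; HCV RNA extracted and amplified to measure inhibition of replication, with cytotoxicity determined in the same cells at the same time.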

Compound	pEC50 [4]	EC90 [4]	pEC50 (Hepatitis C virus)	EC90 (Hepatitis C virus)	CC50 [1]	CC50 [2]	CC50 [3]	CC50 at 120 h [5]
Nc1nc2c(c(=O)[nH]1)c1c(N)ncnc1n2[C@@H]1O[C@H](CO)[C@@H](O)[C@H]1O	5.03	24 µM	5.52	22.5 µM	63.1 µM	20.2 µM	3.1 µM	< 10 µM
CCOC(=O)[C@H](C)NP(=O)(OC[C@H]1O[C@@H](n2c3ncnc(N)c3c3c(N)ncnc32)[C@](C)(O)[C@@H]1O)Oc1ccccc1 (stereo partly specified)			< 5.00	> 10 µM				> 10 µM
Nc1ncnc2c1c1c(N)ncnc1n2[C@@H]1O[C@H](CO)[C@@H](O)[C@H]1O	< 4.00	> 100 µM	< 5.00	> 10 µM	82.5 µM	29.5 µM	53.8 µM	> 10 µM
Cc1cn([C@H]2C[C@H](N=[N+]=[N-])[C@@H](CO)O2)c(=O)[nH]c1=O [ZIDOVUDINE]		0.028 µM	< 5.00	> 10 µM	53 µM	14.3 µM	> 100 µM	> 10 µM

The next lines start with results.

pEC50 [4]	EC90 [4]	pEC50 (Hepatitis C virus)	EC90 (Hepatitis C virus)	Compound	CC50 [1]	CC50 [2]	CC50 [3]	CC50 at 120 h [5]
5.02	30.2 µM	< 5.00	> 10 µM	Nc1ncnc2c1c1c(=O)[nH]c(S)nc1n2[C@@H]1O[C@H](CO)[C@@H](O)[C@H]1O	43.1 µM	8.2 µM	2.9 µM	> 10 µM
< 4.00	> 100 µM	< 5.00	> 10 µM	C[C@@]1(O)[C@H](O)[C@@H](CO)O[C@H]1n1c2ncnc(N)c2c2c(=O)[nH]c(S)nc21	> 100 µM	> 100 µM	> 100 µM	> 10 µM
≤ 4.00	≥ 100 µM	< 5.00	> 10 µM	C[C@@]1(O)[C@H](O)[C@@H](CO)O[C@H]1n1c2ncnc(N)c2c2c(N)ncnc21	> 100 µM	> 100 µM	> 100 µM	> 10 µM
5.48	> 100 µM	5.52	17.9 µM	C[C@@]1(O)[C@H](O)[C@@H](CO)O[C@H]1n1c2ncnc(N)c2c2c(=O)[nH]c(N)nc21	> 100 µM	36.5 µM	92.1 µM	3 µM
< 4.00	> 100 µM	< 5.00	> 10 µM	C[C@@]1(O)[C@H](O)[C@@H](CO)O[C@H]1n1c2ncnc(N)c2c2c(=O)[nH]c(=O)[nH]c21	> 100 µM	> 100 µM	> 100 µM	> 10 µM
